Results from ChEMBL document CHEMBL4304756, “Second-Generation Tryptamine Derivatives Potently Sensitize Colistin Resistant Bacteria to Colistin” (ACS Med Chem Lett, 2019).
Calls of active or inactive are those of the source. The rule behind the calls is not given here.

What was measured:
[1] = tested on: Acinetobacter baumannii; test: Potentiation of colistin-induced antibacterial activity against Acinetobacter baumannii 3941 assessed as reduction in colistin MIC at 7.5 uM incubated for 16 hrs by broth microdilution method (reference value: 512 ug/ml); format: functional; conditions: Acinetobacter baumannii, 3941, 16 h
[2] = tested on: Acinetobacter baumannii; test: Potentiation of colistin-induced antibacterial activity against Acinetobacter baumannii 4106 assessed as reduction in colistin MIC at 10 uM incubated for 16 hrs by broth microdilution method (reference value: 1024 ug/ml); format: functional; conditions: Acinetobacter baumannii, 4106, 16 h
[3] = tested on: Escherichia coli; test: Potentiation of colistin-induced antibacterial activity against Escherichia coli YD626 assessed as colistin MIC at 50 uM incubated for 16 hrs by broth microdilution method (reference value: 1 ug/ml); format: functional; conditions: YD626, 16 h
[4] = tested on: Acinetobacter baumannii; test: Potentiation of colistin-induced antibacterial activity against Acinetobacter baumannii 4106 assessed as reduction in colistin MIC at 20 uM incubated for 16 hrs by broth microdilution method (reference value: 1024 ug/ml); format: functional; conditions: Acinetobacter baumannii, 4106, 16 h
[5] = tested on: Acinetobacter baumannii; test: Potentiation of colistin-induced antibacterial activity against Acinetobacter baumannii 17978 harbouring mcr-1 gene assessed as colistin sensitization activity at 30 uM incubated for 16 hrs by broth microdilution method; format: functional, organism-based
[6] = tested on: Acinetobacter baumannii; test: Potentiation of colistin-induced antibacterial activity against Acinetobacter baumannii 4106 assessed as reduction in colistin MIC at 7.5 uM incubated for 16 hrs by broth microdilution method (reference value: 1024 ug/ml); format: functional; conditions: Acinetobacter baumannii, 4106, 16 h
How it was run: (§1)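 Colistin MIC was measured against chromosomally colistin-resistant strains (K. pneumoniae B9, C3; A. baumannii 4106, among four strains) with adjuvant at fixed levels from 20 μM down to 7.5 μM. Fold reduction was reported against colistin alone, with the CLSI breakpoint taken as ≤2 μg/mL.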

[7] = tested on: Acinetobacter baumannii; test: Potentiation of colistin-induced antibacterial activity against Acinetobacter baumannii 17978 assessed as colistin MIC at 50 uM incubated for 16 hrs by broth microdilution method (reference value: 2 ug/ml); format: functional; conditions: Acinetobacter baumannii, 17978, 16 h
[8] = tested on: Escherichia coli; test: Potentiation of colistin-induced antibacterial activity against Escherichia coli YD626 harbouring mcr-1 gene assessed as reduction in colistin MIC at 15 uM incubated for 16 hrs by broth microdilution method; format: functional, organism-based
How it was run: (§2)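 For the dose-response, colistin MIC was measured against mcr-1 plasmid-bearing E. coli, K. pneumoniae and A. baumannii while the adjuvant concentration was lowered stepwise (30, 15 μM, down to 5 μM). The aim was to find where the MIC rose above the 2 μg/mL CLSI susceptibility breakpoint.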

[9] = tested on: Klebsiella pneumoniae; test: Potentiation of colistin-induced antibacterial activity against Klebsiella pneumoniae B9 assessed as reduction in colistin MIC at 20 uM incubated for 16 hrs by broth microdilution method (reference value: 512 ug/ml); format: functional; conditions: B9, 16 h
[10] = tested on: Acinetobacter baumannii; test: Potentiation of colistin-induced antibacterial activity against Acinetobacter baumannii 4106 assessed as reduction in colistin MIC at 5 uM incubated for 16 hrs by broth microdilution method (reference value: 1024 ug/ml); format: functional; conditions: Acinetobacter baumannii, 4106, 16 h
[11] = Cytotoxicity against mouse 4T1 cells assessed as reduction in cell viability incubated for 18 hrs by MTT assay; format: cell-based
How it was run: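 4T1 mouse mammary tumor cells exposed to compound for 18 h, alone or together with colistin at 1 μg/mL. Medium then aspirated and replaced with 0.5 mg/mL MTT in culture medium for colorimetric viability read-out. CT50 taken as the concentration giving 50% cell viability.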

[12] = tested on: Klebsiella pneumoniae; test: Potentiation of colistin-induced antibacterial activity against Klebsiella pneumoniae C3 assessed as reduction in colistin MIC at 10 uM incubated for 16 hrs by broth microdilution method (reference value: 512 ug/ml); format: functional; conditions: C3, 16 h
[13] = tested on: Acinetobacter baumannii; test: Potentiation of colistin-induced antibacterial activity against Acinetobacter baumannii 17978 harbouring mcr-1 gene assessed as reduction in colistin MIC at 5 uM incubated for 16 hrs by broth microdilution method (reference value: 16 ug/ml); format: functional; conditions: Acinetobacter baumannii, 17978, 16 h; how it was run: as §2
[14] = tested on: Klebsiella pneumoniae; test: Potentiation of colistin-induced antibacterial activity against Klebsiella pneumoniae C3 assessed as reduction in colistin MIC at 5 uM incubated for 16 hrs by broth microdilution method (reference value: 512 ug/ml); format: functional; conditions: C3, 16 h
[15] = tested on: Klebsiella pneumoniae; test: Potentiation of colistin-induced antibacterial activity against Klebsiella pneumoniae B9 assessed as reduction in colistin MIC at 10 uM incubated for 16 hrs by broth microdilution method (reference value: 512 ug/ml); format: functional; conditions: B9, 16 h; how it was run: as §1
[16] = tested on: Acinetobacter baumannii; test: Potentiation of colistin-induced antibacterial activity against Acinetobacter baumannii 17978 harbouring mcr-1 gene assessed as reduction in colistin MIC at 15 uM incubated for 16 hrs by broth microdilution method; format: functional, organism-based; how it was run: as §2
[17] = tested on: Acinetobacter baumannii; test: Potentiation of colistin-induced antibacterial activity against Acinetobacter baumannii 3941 assessed as reduction in colistin MIC at 20 uM incubated for 16 hrs by broth microdilution method (reference value: 512 ug/ml); format: functional; conditions: Acinetobacter baumannii, 3941, 16 h
[18] = tested on: Klebsiella pneumoniae; test: Potentiation of colistin-induced antibacterial activity against Klebsiella pneumoniae B9 assessed as reduction in colistin MIC at 7.5 uM incubated for 16 hrs by broth microdilution method (reference value: 512 ug/ml); format: functional; conditions: B9, 16 h
[19] = tested on: Acinetobacter baumannii; test: Potentiation of colistin-induced antibacterial activity against Acinetobacter baumannii 4106 assessed as reduction in colistin MIC at 15 uM incubated for 16 hrs by broth microdilution method (reference value: 1024 ug/ml); format: functional; conditions: Acinetobacter baumannii, 4106, 16 h
[20] = tested on: Klebsiella pneumoniae; test: Potentiation of colistin-induced antibacterial activity against Klebsiella pneumoniae C3 assessed as reduction in colistin MIC at 20 uM incubated for 16 hrs by broth microdilution method (reference value: 512 ug/ml); format: functional; conditions: C3, 16 h; how it was run: as §1
[21] = tested on: Acinetobacter baumannii; test: Potentiation of colistin-induced antibacterial activity against Acinetobacter baumannii 17978 harbouring mcr-1 gene assessed as colistin MIC at 50 uM incubated for 16 hrs by broth microdilution method (reference value: 16 ug/ml); format: functional; conditions: Acinetobacter baumannii, 17978, 16 h
[22] = tested on: Acinetobacter baumannii; test: Potentiation of colistin-induced antibacterial activity against Acinetobacter baumannii 3941 assessed as reduction in colistin MIC at 10 uM incubated for 16 hrs by broth microdilution method (reference value: 512 ug/ml); format: functional; conditions: Acinetobacter baumannii, 3941, 16 h
[23] = tested on: Klebsiella pneumoniae; test: Potentiation of colistin-induced antibacterial activity against Klebsiella pneumoniae B9 assessed as reduction in colistin MIC at 15 uM incubated for 16 hrs by broth microdilution method (reference value: 512 ug/ml); format: functional; conditions: B9, 16 h
[24] = tested on: Klebsiella pneumoniae; test: Potentiation of colistin-induced antibacterial activity against Klebsiella pneumoniae 2210291 assessed as colistin MIC at 50 uM incubated for 16 hrs by broth microdilution method (reference value: 1 ug/ml); format: functional; conditions: Klebsiella pneumoniae, 2210291, 16 h
[25] = Hemolytic activity in sheep RBC at 200 uM incubated for 1 hr by UV spectrophotometry; format: ADME, cell-based, Ovis aries, Erythrocyte; conditions: sheep red blood cells (erythrocytes), read-out: Activity
How it was run: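 Red blood cells exposed to compound at 200 μM, with percent cell lysis recorded.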

[26] = tested on: Klebsiella pneumoniae; test: Potentiation of colistin-induced antibacterial activity against Klebsiella pneumoniae 2210291 harbouring mcr-1 gene assessed as colistin MIC at 50 uM incubated for 16 hrs by broth microdilution method (reference value: 16 ug/ml); format: functional; conditions: Klebsiella pneumoniae, 2210291, 16 h
[27] = tested on: Klebsiella pneumoniae; test: Potentiation of colistin-induced antibacterial activity against Klebsiella pneumoniae B9 assessed as reduction in colistin MIC at 5 uM incubated for 16 hrs by broth microdilution method (reference value: 512 ug/ml); format: functional; conditions: B9, 16 h
[28] = tested on: Klebsiella pneumoniae; test: Potentiation of colistin-induced antibacterial activity against Klebsiella pneumoniae C3 assessed as reduction in colistin MIC at 7.5 uM incubated for 16 hrs by broth microdilution method (reference value: 512 ug/ml); format: functional; conditions: C3, 16 h; how it was run: as §1

With O=C(NCCc1c[nH]c2ccc(Br)cc12)Nc1cc(Cl)c(Br)c(Cl)c1 the MIC [1] was 16 µg/mL, the MIC [2] was 1 µg/mL and the MIC [3] was 0.25 µg/mL. For the same compound, the MIC [4] was no more than 0.5 µg/mL, the Activity [5] was “Active” and the MIC [6] was 1 µg/mL. For the same compound, the MIC [7] was 0.5 µg/mL, the Activity [8] was “Active” and the MIC [9] was no more than 0.25 µg/mL. For the same compound, the MIC [10] was 4 µg/mL, the CC50 at 18 h [11] was 94.1 µM and the MIC [12] was 1 µg/mL. The MIC [13] was 1 µg/mL, the MIC [14] was 4 µg/mL and the MIC [15] was no more than 0.25 µg/mL. The Activity [16] was “Active”, the MIC [17] was 2 µg/mL and the MIC [18] was no more than 0.25 µg/mL. For the same compound, the MIC [19] was no more than 0.5 µg/mL, the MIC [20] was 0.5 µg/mL and the MIC [21] was 0.5 µg/mL. It also gave an MIC [22] of 4 µg/mL, an MIC [23] of no more than 0.25 µg/mL and an MIC [24] of 0.5 µg/mL. The hemolysis at 1 h, 200 µM [25] was less than 2.5%, the MIC [26] was 0.5 µg/mL and the MIC [27] was 0.5 µg/mL. For the same compound, the MIC [28] was 2 µg/mL.
